*1 amine or outer side, *2 acyl side, *3 side chain or, on linkers, in order; H or OH if unused. Where a SMILES comes first, the peptide text is derived from it. Bridges are numbered along the chain shown (N, C = ends). [ ]: non-standard residue; d: D form. The star is where a group is joined. Staurosporine = CO[C@@H]1[C@H](N(C)*)C[C@H]2O[C@]1(C)n1c3ccccc3c3c4c(c5c6ccccc6n2c5c31)C(=O)NC4; Suc = O=C(CCC(=O)[*:2])[*:1]; Dap = NC[C@H](N)C(=O)O; βAla = NCCC(=O)O
Tests used:
[1] = target: Ephrin type-A receptor 2 (Homo sapiens) (UniProt P29317); assay: Binding affinity to human EPHA2 at 500 nM by cell-based competition binding assay relative to control in presence of DTT
In short: (§1)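 Commercial (Ambit) competitive kinase-binding panel of 90 kinases measured the binding profile. Run under reducing conditions of 7.5 mM DTT. Binding is expressed relative to control.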

[2] = target: Tyrosine-protein kinase receptor UFO (Homo sapiens) (UniProt P30530); assay: Binding affinity to human AXL at 500 nM by cell-based competition binding assay relative to control in presence of DTT
Chain of Tyrosine-protein kinase receptor UFO (Homo sapiens) (P30530 whole entry): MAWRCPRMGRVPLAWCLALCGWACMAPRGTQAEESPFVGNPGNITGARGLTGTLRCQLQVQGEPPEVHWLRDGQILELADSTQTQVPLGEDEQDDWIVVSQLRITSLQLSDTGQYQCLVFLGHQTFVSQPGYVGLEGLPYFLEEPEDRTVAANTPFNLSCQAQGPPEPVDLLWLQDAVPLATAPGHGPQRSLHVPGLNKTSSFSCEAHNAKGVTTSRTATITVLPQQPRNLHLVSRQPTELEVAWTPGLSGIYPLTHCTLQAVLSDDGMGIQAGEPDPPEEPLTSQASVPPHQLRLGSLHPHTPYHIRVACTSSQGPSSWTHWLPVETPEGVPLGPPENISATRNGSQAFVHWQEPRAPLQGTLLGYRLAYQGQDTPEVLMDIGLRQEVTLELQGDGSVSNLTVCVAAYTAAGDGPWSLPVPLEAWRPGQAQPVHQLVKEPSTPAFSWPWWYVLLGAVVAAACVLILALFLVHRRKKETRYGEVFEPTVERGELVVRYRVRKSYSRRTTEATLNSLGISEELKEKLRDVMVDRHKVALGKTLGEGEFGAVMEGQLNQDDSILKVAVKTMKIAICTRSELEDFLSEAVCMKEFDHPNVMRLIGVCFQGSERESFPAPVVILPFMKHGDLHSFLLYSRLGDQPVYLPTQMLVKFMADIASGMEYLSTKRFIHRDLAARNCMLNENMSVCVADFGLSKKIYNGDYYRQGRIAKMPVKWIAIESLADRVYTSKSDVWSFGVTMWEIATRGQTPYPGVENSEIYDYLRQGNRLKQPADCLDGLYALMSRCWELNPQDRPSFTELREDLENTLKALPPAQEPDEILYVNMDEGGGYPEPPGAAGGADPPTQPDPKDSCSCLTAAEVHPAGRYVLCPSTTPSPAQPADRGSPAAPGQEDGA
In short: (§2)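 Kinase binding profiling ran on a commercial (Ambit) competitive binding screen against a panel of 90 kinases. The screen used reducing conditions with 7.5 mM DTT. To withstand the DTT, the bivalent ligand was tested as its amide isostere, with the disulfide replaced. A staurosporine derivative carrying a 3 β-alanine linker was run as the reference compound.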

[3] = target: MAP kinase-interacting serine/threonine-protein kinase 1 (Homo sapiens) (UniProt Q9BUB5); assay: Binding affinity to human MKNK1 at 500 nM by cell-based competition binding assay relative to control in presence of DTT
[4] = target: Mitogen-activated protein kinase 11 (Homo sapiens) (UniProt Q15759); assay: Binding affinity to human p38beta at 500 nM by cell-based competition binding assay relative to control in presence of DTT
Chain of Mitogen-activated protein kinase 11 (Homo sapiens) (Q15759 whole entry): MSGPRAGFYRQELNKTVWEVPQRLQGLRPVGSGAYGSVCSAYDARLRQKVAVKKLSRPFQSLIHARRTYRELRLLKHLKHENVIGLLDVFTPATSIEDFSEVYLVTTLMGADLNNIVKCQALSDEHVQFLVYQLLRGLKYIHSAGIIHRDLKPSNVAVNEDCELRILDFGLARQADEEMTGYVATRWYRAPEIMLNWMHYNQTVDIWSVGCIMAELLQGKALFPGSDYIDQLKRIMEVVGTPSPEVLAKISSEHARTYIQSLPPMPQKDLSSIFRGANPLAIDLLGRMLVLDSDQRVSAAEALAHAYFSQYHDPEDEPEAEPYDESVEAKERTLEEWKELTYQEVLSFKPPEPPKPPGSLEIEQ

[5] = target: Mitogen-activated protein kinase 3 (Homo sapiens) (UniProt P27361); assay: Binding affinity to human ERK1 at 200 nM by cell-based competition binding assay relative to control in presence of DTT; in short: as §1
Chain of Mitogen-activated protein kinase 3 (Homo sapiens) (P27361 whole entry): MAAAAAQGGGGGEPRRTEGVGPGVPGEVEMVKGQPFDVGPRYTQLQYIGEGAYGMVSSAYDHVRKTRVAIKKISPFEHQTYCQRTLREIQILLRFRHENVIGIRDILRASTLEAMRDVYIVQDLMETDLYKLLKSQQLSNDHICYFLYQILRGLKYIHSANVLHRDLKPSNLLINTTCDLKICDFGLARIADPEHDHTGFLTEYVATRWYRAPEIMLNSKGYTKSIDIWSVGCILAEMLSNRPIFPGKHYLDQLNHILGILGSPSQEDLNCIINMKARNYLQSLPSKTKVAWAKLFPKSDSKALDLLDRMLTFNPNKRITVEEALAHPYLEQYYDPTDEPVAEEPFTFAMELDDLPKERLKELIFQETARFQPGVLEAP

[6] = target: Receptor-type tyrosine-protein kinase FLT3 (Homo sapiens) (UniProt P36888); assay: Binding affinity to human FLT3 at 200 nM by cell-based competition binding assay relative to control in presence of DTT; in short: as §1
Chain of Receptor-type tyrosine-protein kinase FLT3 (Homo sapiens) (P36888 whole entry): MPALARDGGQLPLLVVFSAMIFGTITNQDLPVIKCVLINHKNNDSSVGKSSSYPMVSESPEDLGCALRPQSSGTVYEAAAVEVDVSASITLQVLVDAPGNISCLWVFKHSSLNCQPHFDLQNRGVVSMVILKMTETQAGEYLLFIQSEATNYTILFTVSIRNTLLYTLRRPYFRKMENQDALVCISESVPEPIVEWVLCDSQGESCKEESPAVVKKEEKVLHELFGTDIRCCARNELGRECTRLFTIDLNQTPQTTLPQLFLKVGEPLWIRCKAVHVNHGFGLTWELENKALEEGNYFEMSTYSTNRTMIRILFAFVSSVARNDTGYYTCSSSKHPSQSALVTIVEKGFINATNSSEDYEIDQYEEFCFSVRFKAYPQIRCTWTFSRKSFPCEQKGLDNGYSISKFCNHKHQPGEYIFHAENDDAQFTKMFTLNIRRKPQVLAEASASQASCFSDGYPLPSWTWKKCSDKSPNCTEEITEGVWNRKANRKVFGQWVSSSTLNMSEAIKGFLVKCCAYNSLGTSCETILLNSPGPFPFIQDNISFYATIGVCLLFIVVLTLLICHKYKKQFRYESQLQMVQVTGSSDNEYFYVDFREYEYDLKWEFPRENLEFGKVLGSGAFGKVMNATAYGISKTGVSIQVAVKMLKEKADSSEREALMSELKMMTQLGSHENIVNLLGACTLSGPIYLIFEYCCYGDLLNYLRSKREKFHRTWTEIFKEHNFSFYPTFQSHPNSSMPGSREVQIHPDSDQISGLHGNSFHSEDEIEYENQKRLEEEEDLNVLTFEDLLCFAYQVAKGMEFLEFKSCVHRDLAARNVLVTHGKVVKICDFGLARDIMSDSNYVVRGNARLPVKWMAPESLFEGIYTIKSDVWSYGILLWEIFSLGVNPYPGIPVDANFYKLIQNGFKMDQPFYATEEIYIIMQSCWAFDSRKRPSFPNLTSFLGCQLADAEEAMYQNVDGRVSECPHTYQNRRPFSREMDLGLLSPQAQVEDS

[7] = target: Insulin receptor (Homo sapiens) (UniProt P06213); assay: Binding affinity to human INSR at 200 nM by cell-based competition binding assay relative to control in presence of DTT
In short: (§3)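 Competition binding screen (Ambit) across a panel of 90 kinases, scoring test ligand displacement of each kinase's binding relative to control. The screen ran under reducing conditions with 7.5 mM DTT.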

[8] = target: Mitogen-activated protein kinase 8 (Homo sapiens) (UniProt P45983); assay: Binding affinity to human JNK1 at 200 nM by cell-based competition binding assay relative to control in presence of DTT; in short: as §3
Chain of Mitogen-activated protein kinase 8 (Homo sapiens) (P45983 whole entry): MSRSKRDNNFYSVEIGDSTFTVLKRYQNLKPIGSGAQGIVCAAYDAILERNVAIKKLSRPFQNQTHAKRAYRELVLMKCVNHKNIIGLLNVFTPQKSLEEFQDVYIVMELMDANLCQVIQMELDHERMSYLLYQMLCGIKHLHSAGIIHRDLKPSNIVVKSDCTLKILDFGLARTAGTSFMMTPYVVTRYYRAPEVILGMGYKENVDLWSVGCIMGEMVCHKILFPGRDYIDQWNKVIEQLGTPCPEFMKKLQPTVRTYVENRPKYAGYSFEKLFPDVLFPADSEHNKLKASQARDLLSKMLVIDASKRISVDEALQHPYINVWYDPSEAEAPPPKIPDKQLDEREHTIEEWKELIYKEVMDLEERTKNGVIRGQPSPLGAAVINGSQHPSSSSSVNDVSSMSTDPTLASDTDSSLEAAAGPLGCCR

[9] = target: MAP kinase-activated protein kinase 2 (Homo sapiens) (UniProt P49137); assay: Binding affinity to human MAPKAPK2 at 200 nM by cell-based competition binding assay relative to control in presence of DTT; in short: as §3
[10] = target: Hepatocyte growth factor receptor (Homo sapiens) (UniProt P08581); assay: Binding affinity to human MET at 200 nM by cell-based competition binding assay relative to control in presence of DTT
[11] = target: Serine/threonine-protein kinase PAK 1 (Homo sapiens) (UniProt Q13153); assay: Binding affinity to human PAK1 at 200 nM by cell-based competition binding assay relative to control in presence of DTT
[12] = target: Proto-oncogene tyrosine-protein kinase Src (Homo sapiens) (UniProt P12931); assay: Binding affinity to human SRC at 200 nM by cell-based competition binding assay relative to control in presence of DTT
[13] = target: Aurora kinase B (Homo sapiens) (UniProt Q96GD4); assay: Binding affinity to human aurora kinase B at 50 nM by cell-based competition binding assay relative to control in presence of DTT
Chain of Aurora kinase B (Homo sapiens) (Q96GD4 whole entry): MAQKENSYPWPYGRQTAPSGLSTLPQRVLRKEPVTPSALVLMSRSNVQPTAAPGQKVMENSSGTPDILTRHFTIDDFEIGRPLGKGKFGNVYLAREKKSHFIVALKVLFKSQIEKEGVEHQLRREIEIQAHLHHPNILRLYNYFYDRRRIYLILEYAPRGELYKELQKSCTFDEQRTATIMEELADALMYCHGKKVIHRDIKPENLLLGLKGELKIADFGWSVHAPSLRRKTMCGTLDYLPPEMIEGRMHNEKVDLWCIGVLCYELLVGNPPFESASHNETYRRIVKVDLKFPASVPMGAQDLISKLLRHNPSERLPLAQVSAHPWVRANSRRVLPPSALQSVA

[14] = test system: Serine/threonine-protein kinase B-raf (Homo sapiens), P15056 [V600E]; assay: Binding affinity to human BRAF V600E mutant at 50 nM by cell-based competition binding assay relative to control in presence of DTT; in short: as §2
[15] = target: Epidermal growth factor receptor (Homo sapiens) (UniProt P00533); assay: Binding affinity to human EGFR at 50 nM by cell-based competition binding assay relative to control in presence of DTT; in short: as §1
[16] = target: MAP/microtubule affinity-regulating kinase 3 (Homo sapiens) (UniProt P27448); assay: Binding affinity to human MARK3 at 50 nM by cell-based competition binding assay relative to control in presence of DTT; in short: as §3
[17] = target: Serine/threonine-protein kinase PAK 4 (Homo sapiens) (UniProt O96013); assay: Binding affinity to human PAK4 at 50 nM by cell-based competition binding assay relative to control in presence of DTT
[18] = target: Phosphatidylinositol 4-phosphate 3-kinase C2 domain-containing subunit beta (Homo sapiens) (UniProt O00750); assay: Binding affinity to human PIK3C2beta at 50 nM by cell-based competition binding assay relative to control in presence of DTT
Chain of Phosphatidylinositol 4-phosphate 3-kinase C2 domain-containing subunit beta (Homo sapiens) (O00750 whole entry, the tested form may be a part): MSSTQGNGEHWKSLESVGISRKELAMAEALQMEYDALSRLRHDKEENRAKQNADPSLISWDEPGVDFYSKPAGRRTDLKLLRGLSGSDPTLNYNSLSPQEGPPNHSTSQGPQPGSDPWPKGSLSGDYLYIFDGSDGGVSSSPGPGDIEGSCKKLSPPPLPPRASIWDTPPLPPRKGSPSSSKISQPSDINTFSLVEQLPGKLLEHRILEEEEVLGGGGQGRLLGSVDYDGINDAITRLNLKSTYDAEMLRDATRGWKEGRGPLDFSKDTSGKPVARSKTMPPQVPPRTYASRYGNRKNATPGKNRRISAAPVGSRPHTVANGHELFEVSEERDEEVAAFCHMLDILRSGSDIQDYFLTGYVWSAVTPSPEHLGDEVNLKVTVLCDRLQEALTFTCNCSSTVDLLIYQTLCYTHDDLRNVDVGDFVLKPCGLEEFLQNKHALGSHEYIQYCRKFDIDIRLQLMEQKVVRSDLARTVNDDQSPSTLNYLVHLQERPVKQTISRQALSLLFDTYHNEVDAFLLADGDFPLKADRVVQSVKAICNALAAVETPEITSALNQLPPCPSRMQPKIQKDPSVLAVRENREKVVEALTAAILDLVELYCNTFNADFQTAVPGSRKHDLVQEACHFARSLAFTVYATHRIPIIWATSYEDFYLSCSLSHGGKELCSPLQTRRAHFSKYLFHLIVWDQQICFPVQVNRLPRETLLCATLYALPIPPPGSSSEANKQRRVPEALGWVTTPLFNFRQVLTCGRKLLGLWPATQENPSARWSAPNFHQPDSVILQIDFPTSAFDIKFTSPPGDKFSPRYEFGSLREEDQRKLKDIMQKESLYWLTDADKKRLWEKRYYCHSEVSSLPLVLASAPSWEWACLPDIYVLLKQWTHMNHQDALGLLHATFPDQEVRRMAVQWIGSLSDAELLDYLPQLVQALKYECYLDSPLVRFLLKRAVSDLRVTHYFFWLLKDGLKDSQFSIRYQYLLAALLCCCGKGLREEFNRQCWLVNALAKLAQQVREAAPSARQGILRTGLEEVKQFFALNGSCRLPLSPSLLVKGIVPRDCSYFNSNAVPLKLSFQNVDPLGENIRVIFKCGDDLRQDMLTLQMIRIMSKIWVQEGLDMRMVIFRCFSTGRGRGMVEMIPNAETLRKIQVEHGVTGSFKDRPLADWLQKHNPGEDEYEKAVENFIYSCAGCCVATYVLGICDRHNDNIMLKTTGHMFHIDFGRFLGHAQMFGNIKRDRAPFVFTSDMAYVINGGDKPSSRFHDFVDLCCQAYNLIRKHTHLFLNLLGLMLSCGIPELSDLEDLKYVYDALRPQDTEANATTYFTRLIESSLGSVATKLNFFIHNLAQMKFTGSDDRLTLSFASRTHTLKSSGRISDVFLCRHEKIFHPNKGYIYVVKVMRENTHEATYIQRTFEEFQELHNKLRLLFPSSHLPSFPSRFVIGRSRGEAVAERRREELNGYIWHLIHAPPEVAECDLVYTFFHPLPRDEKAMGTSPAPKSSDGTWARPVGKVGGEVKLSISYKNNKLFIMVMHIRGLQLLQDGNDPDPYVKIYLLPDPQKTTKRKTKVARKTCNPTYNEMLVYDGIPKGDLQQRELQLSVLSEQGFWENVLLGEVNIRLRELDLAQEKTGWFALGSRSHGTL

[19] = target: T1, Protein kinase C epsilon type (Homo sapiens) (UniProt Q02156); assay: Binding affinity to human PRKCepsilon at 50 nM by cell-based competition binding assay relative to control in presence of DTT
T1 sequence (whole entry): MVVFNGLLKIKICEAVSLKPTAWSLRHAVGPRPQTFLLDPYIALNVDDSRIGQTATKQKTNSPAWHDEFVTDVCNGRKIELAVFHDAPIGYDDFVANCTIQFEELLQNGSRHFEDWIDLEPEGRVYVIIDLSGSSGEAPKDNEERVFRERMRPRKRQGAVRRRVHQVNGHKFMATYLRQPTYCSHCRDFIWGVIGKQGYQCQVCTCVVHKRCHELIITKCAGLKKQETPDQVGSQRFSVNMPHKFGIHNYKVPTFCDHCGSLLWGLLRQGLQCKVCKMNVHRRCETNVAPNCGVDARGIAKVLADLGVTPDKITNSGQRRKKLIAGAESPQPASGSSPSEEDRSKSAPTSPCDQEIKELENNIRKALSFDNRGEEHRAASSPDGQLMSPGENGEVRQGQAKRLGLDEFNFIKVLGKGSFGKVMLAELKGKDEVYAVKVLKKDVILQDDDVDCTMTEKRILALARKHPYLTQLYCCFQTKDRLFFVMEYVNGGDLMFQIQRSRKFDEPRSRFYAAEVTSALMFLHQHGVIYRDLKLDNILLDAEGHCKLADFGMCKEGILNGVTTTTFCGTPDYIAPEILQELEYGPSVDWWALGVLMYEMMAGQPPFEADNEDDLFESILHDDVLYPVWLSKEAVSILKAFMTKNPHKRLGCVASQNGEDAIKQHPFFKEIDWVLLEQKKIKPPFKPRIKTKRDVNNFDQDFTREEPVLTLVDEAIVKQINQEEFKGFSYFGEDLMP

[20] = target: Vascular endothelial growth factor receptor 2 (Homo sapiens) (UniProt P35968); assay: Binding affinity to human VEGFR2 at 50 nM by cell-based competition binding assay relative to control in presence of DTT
[21] = target: Receptor-type tyrosine-protein kinase FLT3 (Homo sapiens) (UniProt P36888); assay: Binding affinity to human FLT3 at 50 nM by cell-based competition binding assay relative to control in presence of DTT; in short: as §1
[22] = target: cAMP-dependent protein kinase catalytic subunit alpha (Homo sapiens) (UniProt P17612); assay: Binding affinity to human PKACalpha at 50 nM by cell-based competition binding assay relative to control in presence of DTT

CO[C@@H]1[C@H](N(C)C(=O)CCC(=O)NCCC(=O)NCCC(=O)NCCC(N)=O)C[C@H]2O[C@]1(C)n1c3ccccc3c3c4c(c5c6ccccc6n2c5c31)C(=O)NC4
Activity [1]: 80%
Activity [2]: 8%
Activity [3]: 82%
Activity [4]: 100%

CO[C@@H]1[C@H](N(C)C(=O)CCC(=O)NCCC(=O)NCCC(=O)NCCC(=O)NCCC(=O)NCCC(=O)NCCC(=O)NCCC(=O)N[C@H]2CSSC[C@@H](C(=O)NCC(N)=O)NC(=O)CNC(=O)[C@H](Cc3ccccc3)NC(=O)[C@H](C(C)C)NC(=O)[C@H](CCCNC(=N)N)NC(=O)[C@H](Cc3ccccc3)NC(=O)[C@H](C(C)C)NC2=O)C[C@H]2O[C@]1(C)n1c3ccccc3c3c4c(c5c6ccccc6n2c5c31)C(=O)NC4 ({Staurosporine-Suc-βAla-βAla-βAla-βAla-βAla-βAla-βAla}-CVFRVFGCG-NH2; disulfide 1-8)
Activity [5]: 100%
Activity [6]: 1%
Activity [7]: 100%
Activity [8]: 83%
Activity [9]: 100%
Activity [10]: 77%
Activity [11]: 14%
Activity [12]: 100%

CO[C@@H]1[C@H](N(C)C(=O)CCC(=O)NCCC(=O)NCCC(=O)NCCC(=O)NCCC(=O)NCCC(=O)NCCC(=O)NCCC(=O)N[C@H]2CNC(=O)C[C@@H](C(N)=O)NC(=O)CNC(=O)[C@H](Cc3ccccc3)NC(=O)[C@H](C(C)C)NC(=O)[C@H](CCCNC(=N)N)NC(=O)[C@H](Cc3ccccc3)NC(=O)[C@H](C(C)C)NC2=O)C[C@H]2O[C@]1(C)n1c3ccccc3c3c4c(c5c6ccccc6n2c5c31)C(=O)NC4 ({Staurosporine-Suc-βAla-βAla-βAla-βAla-βAla-βAla-βAla}-[Dap]VFRVFGD-NH2; lactam 1-8)
Activity [13]: 33%
Activity [14]: 84%
Activity [15]: 87%
Activity [16]: 61%
Activity [17]: 90%
Activity [18]: 100%
Activity [19]: 0%
Activity [20]: 91%
Activity [21]: 7.4%
Activity [22]: 10%

— ChEMBL document CHEMBL1152541, “Staurosporine tethered peptide ligands that target cAMP-dependent protein kinase (PKA): optimization and selectivity profiling” (Bioorg Med Chem, 2009)
